Counter-ions that a name gives are not always drawn. Activity calls are given as the source filed them. The rule behind the calls is not given here.
Tests used:
Thoracic aorta [1] = experiment: Potentiation of 1-Nitrosocyclohexyl acetate induced- vasodilatory activity in Sprague-Dawley rat thoracic aorta at 1 mM; type: functional, tissue-based
Procedure, shortened: (§1)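 Male Sprague-Dawley rat (200-250 g) thoracic aorta rings, 2-4 mm, in Krebs-Henseleit buffer at 37°C, pH 7.45, 2 g basal tension, 1 hr equilibration, 70 mM KCl viability check. Pretreated with L-NAME (100 μM) and indomethacin (5 μM), then preconstricted with phenylephrine (100 nM). Donors added cumulatively; relaxation is delta tension as percent of maximal PE constriction. Sigmoidal fits by non-linear regression give EC50.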

Thoracic aorta [2] = experiment: Potentiation of MahmaNonoate induced- vasodilatory activity in Sprague-Dawley rat thoracic aorta at 1 mM; type: functional, tissue-based; procedure, shortened: as §1
Thoracic aorta [3] = experiment: Potentiation of 1-Nitrosocyclohexyl trifluoroacetate induced- vasodilatory activity in Sprague-Dawley rat thoracic aorta at 1 mM; type: functional, tissue-based; procedure, shortened: as §1
Thoracic aorta [4] = experiment: Potentiation of Angeli's salt induced- vasodilatory activity in Sprague-Dawley rat thoracic aorta at 1 mM; type: functional, tissue-based; procedure, shortened: as §1
Thoracic aorta [5] = experiment: Vasodilatory activity in Sprague-Dawley rat thoracic aorta assessed as relaxation of phenylephrine-induced vasoconstriction compound treated 5 mins after 1 uM soluble guanylate cyclase inhibitor ODQ treatment; type: functional, tissue-based; procedure, shortened: as §1
Thoracic aorta [6] = experiment: Vasodilatory activity in Sprague-Dawley rat thoracic aorta assessed as relaxation of phenylephrine-induced vasoconstriction compound treated 5 mins after 200 uM NO-scavenger C-PTIO treatment; type: functional, tissue-based; procedure, shortened: as §1
Thoracic aorta [7] = experiment: Vasodilatory activity in Sprague-Dawley rat thoracic aorta assessed as relaxation of phenylephrine-induced vasoconstriction at 0.01 nM to 100 uM; type: functional, tissue-based; procedure, shortened: as §1
Thoracic aorta [8] = experiment: Inhibition of 1-Nitrosocyclohexyl acetate induced- vasodilatory activity in Sprague-Dawley rat thoracic aorta at 0.1 to 1 mM; type: functional, tissue-based; procedure, shortened: as §1
Thoracic aorta [9] = experiment: Inhibition of 1-Nitrosocyclohexyl trifluoroacetate induced- vasodilatory activity in Sprague-Dawley rat thoracic aorta at 0.1 to 1 mM; type: functional, tissue-based; procedure, shortened: as §1
Thoracic aorta [10] = experiment: Inhibition of Angeli's salt induced- vasodilatory activity in Sprague-Dawley rat thoracic aorta at 0.1 to 1 mM; type: functional, tissue-based; procedure, shortened: as §1
Thoracic aorta [11] = experiment: Vasodilatory activity in Sprague-Dawley rat thoracic aorta assessed as relaxation of phenylephrine-induced vasoconstriction at 0.01 nM to 1 uM in presence of 21% oxygen; type: functional, tissue-based; procedure, shortened: as §1
Rattus norvegicus [12] = species on record: Rattus norvegicus; experiment: Vasodilatory activity in rat thoracic aorta assessed as relaxation of phenylephrine-induced vasoconstriction
Rattus norvegicus [13] = species on record: Rattus norvegicus; experiment: Vasodilatory activity in rat aorta assessed as relaxation of phenylephrine-induced vasoconstriction
Thoracic aorta [14] = experiment: Vasodilatory activity in Sprague-Dawley rat thoracic aorta assessed as relaxation of phenylephrine-induced vasoconstriction at 0.01 nM to 1 uM in presence of 1% oxygen; type: functional, tissue-based; procedure, shortened: as §1
Thoracic aorta [15] = experiment: Vasodilatory activity in Sprague-Dawley rat thoracic aorta assessed as relaxation of phenylephrine-induced vasoconstriction at 0.01 nM to 1 uM in presence 100 U/ml SOD at 21% oxygen; type: functional, tissue-based; procedure, shortened: as §1
Rattus norvegicus [16] = species on record: Rattus norvegicus; experiment: Ratio of compound EC50 to Angeli's salt EC50 for vasodilatory activity in rat aorta
Rattus norvegicus [17] = species on record: Rattus norvegicus; experiment: Ratio of compound EC50 to Angeli's salt EC50 for vasodilatory activity in rat thoracic aorta

Row | EC50 (Rattus norvegicus [12]) [nM] | EC50 (Rattus norvegicus [13]) [nM] | Structure (SMILES) | Activity (Thoracic aorta [1]) | Activity (Thoracic aorta [2]) | Activity (Thoracic aorta [3]) | Activity (Thoracic aorta [4]) | Activity (Thoracic aorta [5]) | Activity (Thoracic aorta [6]) | Activity (Thoracic aorta [7]) | inhibition (Thoracic aorta [8]) | inhibition (Thoracic aorta [9]) | inhibition (Thoracic aorta [10]) | Activity (Thoracic aorta [11]) | Activity (Thoracic aorta [14]) | Activity (Thoracic aorta [15]) | Ratio EC50 (Rattus norvegicus [16]) | Ratio EC50 (Rattus norvegicus [17])
1 |  |  | CC(=O)N[C@@H](CS)C(=O)O | inactive | inactive | Active | Active |  |  |  |  |  |  |  |  |  |  | 
2 |  |  | CNCCCCCCN(C)N(O)N=O | inactive | inactive |  |  | inactive | inactive | Dose-dependent effect |  |  |  |  |  |  |  | 
3 |  |  | N[C@@H](CCC(=O)N[C@@H](CS)C(=O)NCC(=O)O)C(=O)O |  |  |  |  |  |  |  | inactive | Active | Active |  |  |  |  | 
4 | 10000 | 10000 | CC(=O)OC1(N=O)CCCCC1 [1-NITROSOCYCLOHEXYL ACETATE] | inactive | inactive |  |  | inactive | inactive | Dose-dependent effect | inactive |  |  | Active | Active | Active |  | 
5 | 880 | 880 | O=NC1(OC(=O)C(F)(F)F)CCCCC1 [1-NITROSOCYCLOHEXYL TRIFLUOROACETATE] |  |  | Active | Active | inactive | inactive | Dose-dependent effect |  | Active | Active | Active | Active | Active | 10 | 10
6 | 82 | 82 | [O-][N+]([O-])=NO [ANGELI'S SALT] |  |  | Active | Active | inactive | inactive | Dose-dependent effect |  | Active | Active | Active | inactive | Active |  | 

— ChEMBL document CHEMBL1681634, “Acyloxy nitroso compounds as nitroxyl (HNO) donors: kinetics, reactions with thiols, and vasodilation properties” (J Med Chem, 2011)
